Experimental findings from PubChem BioAssay AID493091 (Sanford-Burnham Center for Chemical Genomics, 2011) are described below.

Where “and” joins values, the source holds several entries; their conditions need not be identical. Equal values may be shown once. The campaign covered roughly 340,000 compounds. About 3,000 (0.88%) were called active. The sample holds actives, similar compounds and a random draw of the others, so the mix is not that of the screen. A number with no mark means an inactive call.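 Rule for the calls: active = inhibition above about 50% at 20 µM (limit read from the data); inactive = the rest.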

Carboxy-terminal domain RNA polymerase II polypeptide A small phosphatase 1 (Homo sapiens), sequence (Q9GZU7 76-261 limits assumed): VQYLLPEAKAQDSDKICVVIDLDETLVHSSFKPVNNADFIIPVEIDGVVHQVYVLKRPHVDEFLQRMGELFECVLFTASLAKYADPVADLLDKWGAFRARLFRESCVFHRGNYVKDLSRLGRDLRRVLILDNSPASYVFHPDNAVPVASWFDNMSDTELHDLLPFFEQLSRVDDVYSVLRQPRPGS

This assay addresses Carboxy-terminal domain RNA polymerase II polypeptide A small phosphatase 1 (Homo sapiens) (UniProt Q9GZU7). The experiment in a line: inhibition of human SCP1 dephosphorylation activity – biochemical, colorimetric, uHTS, primary screen (AID 493091).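 Note: plate controls were DMSO wells with enzyme for no effect and wells lacking enzyme for full effect.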 The conditions noted are these: Recombinant Scp1, phosphopeptide, malachite green phosphate absorbance; at 20 µM; stronger effect = higher value. The method in brief: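 Times: enzyme reaction 45 min at room temperature, colour 5 min, stabilisation 30 min. Material: SCP-1 catalytic fragment, aa 76-261. Medium: Acidic Tris acetate buffer with magnesium and detergent. Signal: colorimetric free-phosphate detection, absorbance 630 nm. Read-out basis: % inhibition of SCP-1 phosphate liberation. Reagent: Phosphorylated 17-residue peptide substrate.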
For orientation: inhibition means the drop in the measured response relative to a control, in per cent. As for `Cc1ccc(C(=O)NNC(=O)c2ccc3c(c2)OCCO3)cc1`, the inhibition is -11.5%.

With `NS(=O)(=O)c1cccc(NC(=O)CSc2nc3ccccc3n2-c2ccccc2)c1`, the inhibition was -22.7%. The value for `Cc1ccc(S(=O)(=O)c2c[nH]c3ccc(Cl)cc3c2=O)cc1` was 30.5%; that for `Cc1cc(O)c(C2(O)C(=O)Nc3ccccc32)cc1C` (configuration not stated) was 2.83%; that for `O=c1[nH]n(-c2ccc([N+](=O)[O-])cc2)c(=O)c2ccccc12` was 52.1% (active). Take `COc1ccc(S(=O)(=O)N2CCN(CC(=O)N3CCOCC3)CC2)cc1OC`: the inhibition is -0.04%. As for `CCN1/C(=C\c2ccc3ccccc3[n+]2CC)Sc2cc(C)ccc21`, the inhibition is 21.8%. For the compound `COc1ccccc1C(=O)NN1C(=O)C2C3C=CC(O3)C2C1=O` (configuration not stated), the inhibition was -11.3%. The value for `CC1CCC(NC(=O)CNC(=O)c2ccc3ccccc3c2)CC1` (configuration not stated) was -3.85%; that for `O=C(Nc1cccc(F)c1)[C@@H]1CCCN1` was 67.8% (active). Consider `N#Cc1c(-c2cccs2)nc(SCC(=O)c2ccc(Br)cc2)[nH]c1=O`, for which the inhibition is 64.9% (active). In the case of `COc1ccccc1N1CCN(C(=O)c2cc(=O)c3cc(C)cc(C)c3o2)CC1`, the inhibition is -7.13%. Take `Cc1ncn2cc(-c3ccc(Cl)cc3Cl)[nH]c(=O)c12`: the inhibition is -6.56%. The value for `O=C(NN1C(=O)C2C3C=CC(O3)C2C1=O)c1ccncc1` (configuration not stated) was 0.55%; that for `Cc1cc(/C=C2\SC(=O)N(C)C2=O)c(C)n1-c1cccc(C(=O)O)c1` was 54.7% (active). The value for `CCOC(=O)C1(S(=O)(=O)c2ccc(Cl)cc2)CCN(Cc2ccccc2)CC1` was -6.96%.

Turning to `O=C1CC2(CCN(C(=O)COc3ccc(F)cc3)CC2)Oc2ccccc21`, the inhibition is 1.25%.

In the case of `COc1ccc(OC)c(S(=O)(=O)NCCC(C)C)c1`, the inhibition is -1.08%.

Consider `O=C(CNC(=O)c1cc2c(s1)CCC2)Nc1ccccc1Br`, for which the inhibition was -7%.

`O=C(CNC(=O)C12CC3CC(CC(C3)C1)C2)OCC(=O)N1CCCCC1`: the inhibition is -0.76%. The value for `O=C(CCCOc1ccccc1)NNC(=O)c1ccc(Cl)cc1` was 0.5%; that for `Cc1coc2cc3oc(=O)c(CCC(=O)O)c(C)c3cc12` was -1.97%; that for `Cc1cc(C(=O)OCC(=O)N2c3ccccc3NC(=O)C2(C)C)c(C)n1-c1ccccc1` was -10.3%.

On to `O=C(COC(=O)c1ccc(O)cc1)Nc1nccs1`, for which the inhibition was -1.45%. The value for `CCN(Cc1cc2cc(C)ccc2[nH]c1=O)S(=O)(=O)c1ccccc1` was -4.68%; that for `C#CCOCCOCCOCCNc1nc(N2CCN(C(=O)CCCCCCCCCCNC(=O)[C@H](CCCCN)n3cc(C)nn3)CC2)nc(N2CCN(C(=O)CCCCCCCCCCNC(=O)[C@H](CO)n3cc(CCCSC)nn3)CC2)n1` was 26.8%; that for `O=C(Nc1cc(S(=O)(=O)N2CCCCC2)ccc1Cl)C1COc2ccccc2O1` (configuration not stated) was 55.3% (active). Turning to `CCOc1ccccc1Nc1nnc(SCC(=O)NCC2CCCO2)s1` (configuration not stated), the inhibition is -9.59%.

For the compound `O=S(=O)(c1ccc(Br)c2ccccc12)N1CCOCC1`, the inhibition is -7.33%. For `O=C(CSc1ncn[nH]1)NCc1ccc2c(c1)OCO2`, the inhibition is -1.73%. Regarding `O=C(Nc1ccc(-c2nnc(-c3ccccc3)o2)cc1)c1ccc(Br)o1`, the inhibition was 73% (active). The value for `CN(CC(=O)Nc1ccc(Cl)cc1)C(=O)CNC(=O)c1ccc2ccccc2c1` was -10%; that for `CSc1ccc(Cl)c(C(=O)OCC(=O)N2CCNC2=O)c1` was 0.5%; that for `COc1c(C(C)C)oc2cc3oc(=O)ccc3cc12` was -9.44%. Consider `O=C1c2ccccc2S(=O)(=O)N1Cc1c(F)cccc1Cl`, for which the inhibition was -6.43%.

`CN(CC(=O)NCCc1ccccn1)S(=O)(=O)c1ccc(Cl)cc1`: the inhibition was -6.06%. Turning to `Cc1ccc(-c2c3c(=O)n(C)c(=O)n(C)c3cn2-n2cnnc2)cc1`, the inhibition was -6%.

Take `CC(CC(=O)Nc1ccccc1)n1ccnc1` (configuration not stated): the inhibition was -3.02%.

In the case of `S=C(NCCCc1ccccc1)Nc1ccc(Br)cc1`, the inhibition is -8.32%. Take `c1ccc(C(c2ccccc2)N2CCN(Cc3nnnn3C3CCCCC3)CC2)cc1`: the inhibition was 5.01%. The value for `Cc1c(CCOC(=O)CC23CC4CC(CC(C)(C4)C2)C3)sc[n+]1Cc1ccc([N+](=O)[O-])cc1` was 12.7% and 5.4%; that for `COc1cc(/C=C/C(=O)OCC(=O)NC2CC2)cc(OC)c1OC` was 8.5%.

Consider `CC(C)(CNC(=O)CNC(=O)C1CCCCC1)N1CCOCC1`, for which the inhibition is -8.57%. For the compound `CC1CC(C)CN(C/C=C/c2ccccc2[N+](=O)[O-])C1` (configuration not stated), the inhibition was -6.48%.

As for `Cc1c(CCC(=O)O)c(=O)oc2cc(OCc3ccc(Br)cc3)ccc12`, the inhibition is 53.3% (active). Consider `CCC(=O)Nc1ccccc1N1CCN(S(C)(=O)=O)CC1`, for which the inhibition is 53.6% (active). As for `C[C@H](NC(=O)C1CC(=O)N(c2ccc3c(c2)OCO3)C1)C(=O)NCc1ccco1` (some centres not stated), the inhibition is -2.53%. The value for `Cc1ccc(C(=O)Nc2sc(Cc3ccc4c(c3)OCO4)c(C)c2C(N)=O)cc1` was -8.44%. With `COc1ccc2cc(C3=CC(=O)C[C@H](c4ccc5c(c4)OCO5)C3)ccc2c1`, the inhibition was -11%. The value for `CC1CCN(c2ccc(S(=O)(=O)Nc3cc(C(=O)O)cc(C(=O)O)c3)cc2[N+](=O)[O-])CC1` was 54.5% (active). Regarding `Cc1nc([N+](=O)[O-])cn1CC(=O)Nc1ccc2c(c1)OCO2`, the inhibition was -4.74%. The value for `Nn1cnnc1N/N=C/c1cc([N+](=O)[O-])c(Cl)cc1Cl` was 71.5% (active). As for `Cn1c2c(c(=O)n(C)c1=O)C(c1cccc(F)c1)C(C#N)=C(N)O2` (configuration not stated), the inhibition is -7.3%. Regarding `N/C(=N\OC(=O)N1c2ccccc2Sc2ccccc21)c1ccc(Br)cc1`, the inhibition is 69% (active).

On to `CCOC(=O)c1cnc(SCC(=O)NCc2ccco2)nc1N`, for which the inhibition was -2.2%. Turning to `COc1ccccc1C(C)NC(=O)Cc1ccsc1` (configuration not stated), the inhibition was 1.45%. The value for `O=C(c1ccc2c(c1)OCO2)N1CCN(C(=O)c2ccco2)CC1` was -10.7%; that for `COCCNC(=O)c1snc2ccc(Cl)cc12` was -6.6%; that for `O=C(O)c1ccc(N/N=C/c2ccc3ncccc3c2)cc1` was 50.4% (active). Consider `O=C(COC(=O)c1cccs1)NCc1cccs1`, for which the inhibition is -4.94%. For `O=C(COC(=O)c1cnc(Cl)c(Cl)c1)NCc1ccco1`, the inhibition was 53.3% (active). As for `NC(=O)NC(=O)CSc1nc2cc([N+](=O)[O-])ccc2n1-c1cccc(C(F)(F)F)c1`, the inhibition is 62.8% (active). The value for `O=C(N/N=C/c1ccccc1O)C1CCCC1` was -10.5%. For `COc1ccc(NC(=O)COC(=O)c2n[nH]c3ccccc23)c(OC)c1`, the inhibition is -9.82%. As for `CC(=O)Nc1ccc(OCC(O)CN2CCN(c3ccccc3Cl)CC2)cc1` (configuration not stated), the inhibition was 0.19%. Take `Cn1c(=O)c2cc(S(=O)(=O)NCCC(=O)Nc3ccc(F)cc3F)ccc2n(C)c1=O`: the inhibition was -3.26%. As to `Cc1ccc(N=Cc2c(O)cc(C)oc2=O)c(C)c1`, the inhibition was -1.31%. Take `O=C(COC(=O)/C=C/c1ccc(Br)o1)Nc1cccc(S(=O)(=O)N2CCOCC2)c1`: the inhibition is 56% (active). The value for `CC(C)C(=O)NC(NC(=S)NC1CCS(=O)(=O)C1)C(Cl)(Cl)Cl` (configuration not stated) was -9.76%; that for `CC1(C)CC(N2CCN(C(c3ccccc3)c3ccccc3)CC2)=CC(=[N+]2CCCCC2)C1` was 98.9% (active); that for `N#CCC(=O)Nc1ccc(C(=O)OCC(=O)Nc2sc3c(c2C#N)CCCC3)cc1` was 1.62%. Consider `CCOC(=O)c1cccc(NC(=O)c2ccc(F)cc2F)c1`, for which the inhibition is -7.13%. As for `CCc1nnc(SCc2cccc(F)c2)nc1CC`, the inhibition is -10.3%. For `CCc1ccc(NC(=O)CS(=O)CC(=O)N2CCN(c3ccccc3F)CC2)cc1` (configuration not stated), the inhibition was -3.07%. As to `CCOc1ccc(Nc2nc(Cc3nnc(SCC(=O)NC4CCCC4)n3C)cs2)cc1`, the inhibition is -5.22%.

As to `O=C(NCc1ccccn1)C1CCN(S(=O)(=O)c2ccc(Br)cc2)CC1`, the inhibition is 3.99%. With `COc1ccc2[nH]c3c(C)c4cc[n+](C)cc4c(C)c3c2c1`, the inhibition is 64.5% (active).

In the case of `Cn1c(N)c(C(=O)COC(=O)c2cccc(S(=O)(=O)N3CCOCC3)c2)c(=O)n(C)c1=O`, the inhibition is 3.96%. For `COc1cc(/C=C/c2ccc(/C=C/c3cc(OC)c(OC)c(OC)c3)cc2)cc(OC)c1OC`, the inhibition was 4.65%. The value for `Cc1ccc(S(=O)(=O)NCCC(=O)NNC(=O)C2COc3ccccc3O2)cc1` (configuration not stated) was -1.94%. Turning to `CC1C(=O)C(C)C(c2ccc(O)cc2)NC1c1ccc(O)cc1` (configuration not stated), the inhibition was -7.74%. Regarding `Cc1cc(C)nc(NS(=O)(=O)c2ccc(N3C(=O)C4CCCCC4C3=O)cc2)n1` (configuration not stated), the inhibition was -3.6%. Turning to `Cc1noc(C)c1NC(=O)Nc1cccc2c1O[C@H](CN(C)C(=O)Nc1ccccc1)[C@@H](C)CN([C@H](C)CO)C2=O`, the inhibition is -8.19%. `Cc1ccccc1C1CC(c2cccs2)=NN1S(C)(=O)=O` (configuration not stated): the inhibition was 4.93%.

For the compound `COc1ccccc1NC(=O)CCC(=O)OC(C)C(=O)c1ccccc1` (configuration not stated), the inhibition was -10.3%. In the case of `CCC(=O)N(CCc1ccccc1)Cc1cc2cc(C)ccc2[nH]c1=O`, the inhibition was -1.18%.

As for `COc1ccc(-c2ccc(CCC(=O)O)n2-c2ccc(O)cc2)cc1`, the inhibition is -8.68%. The value for `CN(CCc1ccccn1)S(=O)(=O)c1ccc2c3c(cccc13)C(=O)N2` was 0.36%; that for `CCCc1nc(-c2cc3cc(C)ccc3[nH]c2=O)no1` was 65.2% (active). `CCOC(=O)C1CCN(S(=O)(=O)c2c(C)noc2C)CC1`: the inhibition is -4.7%. Take `CCOC(=O)c1cc2occc2n1CC(=O)N1CCN(C(=O)c2ccco2)CC1`: the inhibition was -2.95%. As for `Cc1ccc(C(=O)Nc2nc(N)n(-c3ccccc3)n2)cc1`, the inhibition was -3.84%. Turning to `COC(=O)c1ccccc1NC(=O)C1(S(=O)(=O)c2ccc(Cl)cc2)CC1`, the inhibition is 82.2% (active). For the compound `O=C(Nc1cccnc1Oc1ncnc2cc(Cl)ccc12)c1ccc(F)cc1`, the inhibition is -6.88%. For the compound `Cc1ccnc(NS(=O)(=O)c2ccc(NC(=O)c3oc4ccccc4c3C)cc2)n1`, the inhibition is -7.13%.

For the compound `COc1cc(/C=N/NC(=O)c2cc(-c3ccccc3C)nc3ccccc23)cc(OC)c1O`, the inhibition was -6.97%. In the case of `Cc1ccc(C(=O)NNC(=O)c2cc3cc4ccccc4nc3s2)cc1`, the inhibition was 83.1% (active).
